Source: ChEMBL document CHEMBL3045646, “Synthesis and antityrosinase activities of alkyl 3,4-dihydroxybenzoates” (J Agric Food Chem, 2011)
Calls of active or inactive are those of the source. The rule behind the calls is not given here.

Key:
[1] = target: T1, Tyrosinase (Agaricus bisporus, UniProt O42713); experiment: Inhibition of Agaricus bisporus (mushroom) tyrosinase using L-DOPA as substrate by secondary plot analysis
T1 sequence (O42713 whole entry): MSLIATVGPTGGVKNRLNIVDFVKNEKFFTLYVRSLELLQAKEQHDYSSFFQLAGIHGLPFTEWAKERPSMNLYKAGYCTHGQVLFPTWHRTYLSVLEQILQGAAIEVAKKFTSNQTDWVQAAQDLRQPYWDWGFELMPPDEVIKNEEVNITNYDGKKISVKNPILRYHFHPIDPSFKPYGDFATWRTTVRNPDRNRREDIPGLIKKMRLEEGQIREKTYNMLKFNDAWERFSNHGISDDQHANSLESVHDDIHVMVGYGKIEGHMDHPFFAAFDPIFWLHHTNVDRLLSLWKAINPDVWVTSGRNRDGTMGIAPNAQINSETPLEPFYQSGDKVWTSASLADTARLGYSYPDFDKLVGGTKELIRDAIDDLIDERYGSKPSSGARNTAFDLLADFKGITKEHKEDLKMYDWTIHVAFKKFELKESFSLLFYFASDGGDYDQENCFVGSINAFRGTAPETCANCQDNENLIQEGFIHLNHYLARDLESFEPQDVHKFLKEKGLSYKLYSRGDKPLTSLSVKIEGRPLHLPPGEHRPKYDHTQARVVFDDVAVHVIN
Outline: (§1)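 L-DOPA oxidation by mushroom tyrosinase at 30 °C, pH 6.8, with inhibitor at 0, 50, 100, 150 and 200 μM, read at 475 nm. Inhibition type came from Lineweaver–Burk plots (1/v vs 1/[S]). K_IS came from a secondary plot of 1/V_m (or apparent K_m/V_m) against inhibitor concentration.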

[2] = tested on: Plutella xylostella; experiment: Insecticidal activity against second-instar larval stage of Plutella xylostella (diamondback moth) assessed as inhibition of insect development and molting at 40 mg/ml after 3 days (reference value: 0.95 cm); assay type: functional
Outline: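 Compound dissolved in acetone, diluted (2.5–40 mg/mL) and spread over feed surface. Larvae kept at 27 ± 2 °C, 70% humidity, 14:10 h light:dark photoperiod. Larval body length recorded after 3 days.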

[3] = target: T1, Tyrosinase; experiment: Inhibition of Agaricus bisporus (mushroom) tyrosinase-catalyzed oxidation of L-DOPA substrate by spectrophotometric analysis
Outline: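 Diphenolase activity of mushroom tyrosinase (6.67 μg/mL final) with 0.5 mM L-DOPA in 50 mM sodium phosphate pH 6.8, 30 °C. Inhibitors added from DMSO, 3.3% DMSO final; DMSO-only controls. Rate from slope of linear A475 progress curve. IC50 = concentration giving 50% activity loss.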

[4] = target: T2, Tyrosinase (Agaricus bisporus) (UniProt O42713); experiment: Uncompetitive inhibition of Agaricus bisporus (mushroom) tyrosinase assessed as […] in Km and Vm without change in Km/Vm using L-DOPA as substrate at 50 uM by Line-weaver burk plot analysis; outline: as §1
T2 sequence (whole entry): T1 sequence (O42713 whole entry)

[5] = tested on: Plutella xylostella; experiment: Downregulation of tyrosinase inactive precursor, PxPPO gene expression in newly molted second-instar larval stage of Plutella xylostella (diamondback moth) at 2.5 to 40 mg/ml after 72 hr by real-time quantitative PCR analysis; assay type: functional, organism-based
Outline: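 Compound in acetone, diluted to 2.5, 5, 20 and 40 mg/mL and spread on feed surface in wells. Larvae reared at 27 ± 2 °C, 70% humidity, 14:10 h light:dark. Whole-body PxPPO2 transcripts measured 72 h after treatment by real-time qPCR (95 °C 10 s; 45 cycles of 95 °C 5 s / 60 °C 20 s), with melting-curve check, normalized to GAPDH.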

[6] = target: T2, Tyrosinase (Agaricus bisporus); experiment: Reversible inhibition of Agaricus bisporus (mushroom) tyrosinase assessed as remaining enzyme activity using L-DOPA as substrate by spectrophotometric analysis
Outline: (§2)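 Reversibility tested with L-DOPA as substrate in pH 6.8 phosphate buffer at 30 °C, with A475 read-out. Remaining activity was plotted against enzyme concentration at several inhibitor levels, with inhibitor series of 0–200, 0–100 or 0–80 μM. Lines through the origin were taken as reversible, and parallel lines not through the origin as irreversible.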

[7] = target: T2, Tyrosinase (Agaricus bisporus); experiment: Irreversible inhibition of Agaricus bisporus (mushroom) tyrosinase assessed as remaining enzyme activity at >75 uM using L-DOPA as substrate by spectrophotometric analysis; outline: as §2
[8] = target: T2, Tyrosinase (Agaricus bisporus); experiment: Reversible inhibition of Agaricus bisporus (mushroom) tyrosinase assessed as remaining enzyme activity at <50 uM using L-DOPA as substrate by spectrophotometric analysis; outline: as §2
[9] = target: T2, Tyrosinase (Agaricus bisporus); experiment: Irreversible inhibition of Agaricus bisporus (mushroom) tyrosinase assessed as remaining enzyme activity using L-DOPA as substrate by spectrophotometric analysis; outline: as §2
[10] = target: T2, Tyrosinase (Agaricus bisporus); experiment: Uncompetitive inhibition of Agaricus bisporus (mushroom) tyrosinase assessed as […] in Km and Vm without change in Km/Vm using L-DOPA as substrate by Line-weaver burk plot analysis; outline: as §1

| Ki [1] | IC50 [3] | inhibition [4] | inhibition [6] | inhibition [7] | inhibition [8] | inhibition [9] | inhibition [10] | SMILES | Activity [2] | inhibition [5] |
| --- | --- | --- | --- | --- | --- | --- | --- | --- | --- | --- |
| 389 µM | 910 µM | Active | Active | – | – | – | – | CCCCCCOC(=O)c1ccc(O)c(O)c1 [HEXYL 3,4-DIHYDROXYBENZOATE] | 0.3 cm | Active |
| – | 129 µM | Active | – | Active | Active | – | – | CCCCCCCCOC(=O)c1ccc(O)c(O)c1 [OCTYL 3,4-DIHYDROXYBENZOATE] | – | – |
| – | 81 µM | – | – | – | – | Active | – | CCCCCCCCCOC(=O)c1ccc(O)c(O)c1 [NONYL 3,4-DIHYDROXYBENZOATE] | – | – |
| 135 µM | 316 µM | – | Active | – | – | – | Active | CCCCCCCOC(=O)c1ccc(O)c(O)c1 [HEPTYL 3,4-DIHYDROXYBENZOATE] | – | – |
